Test results from ChEMBL document CHEMBL5252676, “Dimeric polyphenols to pave the way for new antimalarial drugs” (RSC Med Chem, 2023).
Converted amounts (≈) assume the structure as drawn. “And” between values parts separate entries of the source, which are not always exact repeats. Equal values may be shown once. The source made the active and inactive calls. The calls are words filed in the database; no cut-off is given here.

How the values were obtained:
[1] = Selectivity index, ratio of IC50 for cytotoxicity against HUVEC cells to IC50 for antiplasmodial activity against chloroquine-sensitive Plasmodium falciparum 3D7; assay type: toxicity, cell-based; conditions: human, read-out: Ratio IC50
[2] = Cytotoxicity against HUVEC cells assessed as inhibition of cell growth incubated for 48 hrs by fluorescence based assay; assay type: toxicity; conditions: human
Method in brief: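 HUVEC in EGM-2, at most 10 passages, seeded at 2.5 × 10⁴ cells/well and grown 24 h at 37 °C. Six 2-fold concentrations in triplicate (DMSO max 0.5%) for 48 h. PrestoBlue for 2–3 h, fluorescence 560–590 nm, growth compared with untreated cells. n = 3 separate tests.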

[3] = Hemolytic activity in RBC (unknown origin) assessed as hemolysis at 100 ug/ml incubated for 1 hrs by absorbance based microplate reader analysis relative to control; assay type: toxicity, cell-based, Erythrocyte; conditions: red blood cells, at 100 µg/mL, read-out: Activity
Method in brief: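 Human A⁺/O⁺ RBC, 10% v/v in PBS, exposed to compound at 100 μg mL⁻¹ final (DMSO < 1%), in duplicate, stirred 1 h at RT. Centrifuged, supernatant OD₅₅₀ read. % lysis = (sample − PBS)/(1% Triton X-100 − PBS) × 100.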

Plasmodium falciparum [4] = assay: Antiplasmodial activity against chloroquine-sensitive Plasmodium falciparum 3D7 assessed as intraerythrocytic growth inhibition; assay type: functional, organism-based
Method in brief: (§1)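 Asexual intraerythrocytic P. falciparum cultured at 37 °C in RPMI with glucose, hypoxanthine, gentamycin and 10% pooled human A+/O+ serum. DMSO stocks of 5–10 mg mL⁻¹ diluted in RPMI, final DMSO at most 1%. Eight two-fold dilutions tested in three consecutive assays. Growth read as Plasmodium lactate dehydrogenase activity at 650 nm against parasitized RBC (100%) and free RBC (0%). IC50 in triplicate; artemisinin and quinine as controls.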

Plasmodium falciparum [5] = assay: Antiplasmodial activity against chloroquine-resistant Plasmodium falciparum FcB1 assessed as intraerythrocytic growth inhibition; assay type: functional, organism-based; method in brief: as §1
Plasmodium falciparum [6] = assay: Antiplasmodial activity against multidrug-resistant Plasmodium falciparum W2 assessed as intraerythrocytic growth inhibition; assay type: functional, organism-based; method in brief: as §1
[7] = Aqueous solubility of compound assessed as Cmax incubated for 3 days by UV spectrophotometer based shake-flask method; assay type: physicochemical; conditions: water (aqueous); time 3 day; read-out: Cmax
Method in brief: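 Shake-flask: excess solid stirred overnight in MilliQ water at RT (~25 °C), filtered 0.45 μm, diluted, absorbance read at the λmax from a UV scan. Quantified against a 3-point calibration curve (R² > 0.95). Fresh saturated solutions were made on 3 consecutive days.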

[8] = Cytotoxicity against HUVEC confluent cells assessed as inhibition of cell growth incubated for 48 hrs by fluorescence based assay; assay type: toxicity; conditions: human
Method in brief: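 Confluent HUVEC: plates seeded 3 days before treatment, then exposed to six 2-fold concentrations for 48 h. PrestoBlue fluorescence read-out (560–590 nm), compared with untreated cells.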

[9] = Toxicity in zebrafish embryos assessed as survival at highest concentration measured for 3 days relative to control; parameters: species or system Danio rerio; conditions: in vivo, time 3 day, read-out: Activity
Method in brief: (§2)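 Zebrafish embryos were synchronized 24 h after collection and kept at 28 °C with chorion intact, 20 per condition in duplicate. They were exposed to 100, 50, 25 or 10 μg mL⁻¹ from 100 mg mL⁻¹ DMSO stocks (final DMSO under 0.1%), with medium renewed daily for 3 days. Aspect, hatching and mortality were followed to 96 hpf against 30 control embryos in water with 0.1% DMSO.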

[10] = Toxicity in zebrafish embryos assessed as reduction in brain size at 10 to 100 ug/ml measured for 3 days; assay type: tissue-based, Danio rerio; conditions: in vivo, 72 h, dose 10-100 µg/ml, time 3 day
[11] = Toxicity in zebrafish embryos assessed as brain misshape at 10 to 100 ug/ml measured for 3 days; assay type: tissue-based, Danio rerio; conditions: in vivo, 72 h, dose 10-100 µg/ml, time 3 day
[12] = Toxicity in zebrafish embryos assessed as modified heart rate at 10 to 100 ug/ml measured for 3 days; parameters: species or system Danio rerio; conditions: in vivo, 72 h, dose 10-100 µg/ml, time 3 day
[13] = Toxicity in zebrafish embryos assessed as egg hatching at 10 to 100 ug/ml measured for 72 hrs relative to control; assay type: tissue-based, Danio rerio; conditions: in vivo, at 10 to 100 µg/mL, dose 10-100 µg/ml
[14] = Toxicity in zebrafish embryo assessed as developmental defects at 10 to 100 ug/ml measured 24 hrs post fertilization; parameters: species or system Danio rerio; conditions: in vivo, dose 10-100 µg/ml
[15] = Toxicity in zebrafish embryo assessed as survival at 10 to 100 ug/ml measured 24 hrs post fertilization relative to control; parameters: species or system Danio rerio; conditions: in vivo, at 10 to 100 µg/mL, dose 10-100 µg/ml, read-out: Activity; method in brief: as §2
[16] = tested on: Plasmodium vinckei petteri; assay: Antiplasmodial activity against Plasmodium vinckei petteri infected in Swiss mouse model assessed as inhibition of parasite growth at 50 to 100 mg/kg,ip administered for 4 days relative to control; assay type: functional; parameters: scale not given: the % may be the effect or the level left; conditions: dose 50-100 mg/kg, time 4 day
[17] = tested on: Plasmodium vinckei petteri; assay: Antiplasmodial activity against Plasmodium vinckei petteri infected in Swiss mouse model assessed as inhibition of parasite growth administered intraperitoneally for 4 days; assay type: functional; conditions: 96 h, route ip, time 4 day
Plasmodium berghei [18] = assay: Antiplasmodial activity against Plasmodium berghei NK173 infected in Swiss CD-1 mouse model of malaria assessed as reduction in parasitaemia at 50 mg/kg, po measured after 7 days by giemsa staining based microscopic analysis; assay type: functional, organism-based; conditions: time 7.0 day
Method in brief: (§3)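 Peters' 4-day suppressive test: female Swiss CD1 mice (10 weeks, 25 ± 2 g), six per group, infected i.p. with P. berghei NK173-parasitized RBC at D1. Dosing 2–3 h post-infection, then daily for 3 days, in 7% Tween 80/3% EtOH in saline. Giemsa thin tail-blood smears (≥500 erythrocytes) at D4 (2 h post-dose) and D7. Inhibition is taken versus vehicle controls.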

[19] = tested on: Plasmodium vinckei petteri; assay: Antiplasmodial activity against Plasmodium vinckei petteri infected in Swiss mouse model assessed as inhibition of parasite growth administered orally for 4 days; assay type: functional; conditions: 96 h, route po, time 4 day
[20] = Oral bioavailability in human; assay type: ADME, organism-based; conditions: in vivo
Plasmodium falciparum [21] = assay: Antiplasmodial activity against Plasmodium falciparum 3D7 assessed as inhibition of parasite reduction by Plasmodium lactate dehydrogenase activity
[22] = tested on: Plasmodium vinckei petteri; assay: Antiplasmodial activity against Plasmodium vinckei petteri infected in Swiss mouse model assessed as reduction in parasitaemia at 50 mg/kg, ip administered for 4 days; parameters: scale not given: the % may be the effect or the level left; conditions: time 4 day
[23] = Selectivity index, ratio of IC50 for antiplasmodial activity against chloroquine-resistant Plasmodium falciparum FcB1 to IC50 for antiplasmodial activity against chloroquine-sensitive Plasmodium falciparum 3D7; assay type: functional
[24] = Selectivity index, ratio of IC50 for antiplasmodial activity against chloroquine-resistant Plasmodium falciparum FcB1 to IC50 for antiplasmodial activity against multidrug-resistant Plasmodium falciparum W2; assay type: functional
[25] = Toxicity in zebrafish embryos assessed as reduction in egg hatching measured for 72 hrs; parameters: species or system Danio rerio; conditions: in vivo, dose 10-100 µg/ml
[26] = Toxicity in zebrafish embryo assessed as egg hatching at 100 ug/ml measured for 72 hrs relative to control; assay type: tissue-based, Danio rerio; conditions: in vivo, at 100 µg/mL
[27] = Toxicity in zebrafish embryos assessed as reduction in egg hatching at 10 to 100 ug/ml measured 5 days post fertilization; parameters: species or system Danio rerio; conditions: in vivo, 120 h, dose 10-100 µg/ml, time 5 day
[28] = Toxicity in mouse at 150 mg/kg, ip administered 2 hrs once for 6 hrs and measured for 24 hrs; assay type: organism-based; conditions: in vivo
Method in brief: (§4)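 Two mice per route (i.p. or p.o.) received 4 increasing doses over 6 h (every 2 h) in Tween 80/EtOH/saline (7/3/90), then were followed for 24 h for health or behavioural problems. Maximal dose is set as 50% of the cumulative dose giving toxicity.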

[29] = Toxicity in mouse at 200 mg/kg, po administered 2 hrs once for 6 hrs and measured for 24 hrs; assay type: organism-based; conditions: in vivo; method in brief: as §4
Plasmodium berghei [30] = assay: Antiplasmodial activity against Plasmodium berghei NK173 infected in Swiss CD-1 mouse model of malaria assessed as reduction in parasitaemia at 50 mg/kg, po measured after 4 days by giemsa staining based microscopic analysis relative to control; assay type: functional; parameters: scale not given: the % may be the effect or the level left; conditions: time 4 day; method in brief: as §3
Plasmodium berghei [31] = assay: Antiplasmodial activity against Plasmodium berghei NK173 infected in Swiss CD-1 mouse model of malaria assessed as reduction in parasitaemia at 50 mg/kg, ip measured after 4 days by giemsa staining based microscopic analysis relative to control; assay type: functional; parameters: scale not given: the % may be the effect or the level left; conditions: time 4 day; method in brief: as §3
Plasmodium falciparum [32] = assay: Antiplasmodial activity against Plasmodium falciparum 3D7 assessed as inhibition of parasite reduction by giemsa staining based analysis; assay type: functional, organism-based
Method in brief: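 3D7 cultures were exposed to compound for 48 h. Parasitaemia was then scored by microscopy as a visual check of parasite burden.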

## O=C(OCCCOC(=O)c1cc(O)c(OCc2ccccc2)c(O)c1)c1cc(O)c(OCc2ccccc2)c(O)c1
[1]
  selectivity ratio: 8
[2]
  IC50 at 48 h: 14 µM
[3]
  hemolysis at 1 h, 100 ug/ml: < 1%
Plasmodium falciparum [4]
  IC50: 1.8 µM
Plasmodium falciparum [5]
  IC50: 1.7 µM
Plasmodium falciparum [6]
  IC50: 1.9 µM
[7]
  solubility thermodynamic at 72 h: 26 µM (≈ 14.6 µg/mL)
[8]
  IC50 at 48 h: 12.1 µM
[9]
  survival at 72 h: > 90%
[10]
  Activity: Non-Toxic
[11]
  Activity: Non-Toxic
[12]
  Activity: Non-Toxic
[13]
  Activity: 100%
[14]
  Activity: Non-Toxic
[15]
  survival at 24 h: > 95%

## O=c1oc2c(O)c(O)cc3c(=O)oc4c(O)c(O)cc1c4c23 [ELLAGIC ACID]
[1]
  selectivity ratio: > 59
[2]
  IC50 at 48 h: > 165 µM
[3]
  hemolysis at 1 h, 100 ug/ml: < 1%
Plasmodium falciparum [4]
  IC50: 2.8 µM
Plasmodium falciparum [5]
  IC50: 7.5 µM
Plasmodium falciparum [6]
  IC50: 8.9 µM
[7]
  solubility thermodynamic at 72 h: 18 µM (≈ 5.44 µg/mL)
[16]
  Activity: 100%
[17]
  ED50: < 1 mg/kg
Plasmodium berghei [18]
  Activity: inactive
[19]
  ED50: > 100 mg/kg
[20]
  bioavailability: 1%
Plasmodium falciparum [21]
  IC50: 2.8 µM
[22]
  Activity: 100%

## O=C(NCCCNC(=O)c1cc(O)c(O)c(O)c1)c1cc(O)c(O)c(O)c1
[1]
  selectivity ratio: 28
[2]
  IC50 at 48 h: 130 µM
[3]
  hemolysis at 1 h, 100 ug/ml: < 1%
[23]
  Ratio IC50: 2
[24]
  Ratio IC50: 2
Plasmodium falciparum [4]
  IC50: 9.9 µM
Plasmodium falciparum [5]
  IC50: 26 µM
Plasmodium falciparum [6]
  IC50: 12 µM
[7]
  solubility thermodynamic at 72 h: 610 µM (≈ 231 µg/mL)
[9]
  survival at 72 h: > 90%
[10]
  Activity: Non-Toxic
[11]
  Activity: Non-Toxic
[12]
  Activity: Non-Toxic
[25]
  Activity: Dose-Dependent Effect
[26]
  Activity: 20%
[27]
  Activity: Toxic
[14]
  Activity: Non-Toxic
[15]
  survival at 24 h: > 95%
[28]
  Activity: Non-Toxic
[29]
  Activity: Non-Toxic
Plasmodium berghei [30]
  Activity: 54%
Plasmodium berghei [31]
  Activity: 66%

## O=C(O)c1cc(O)c(O)c(O)c1 [GALLIC ACID]
[1]
  selectivity ratio: > 4
[2]
  IC50 at 48 h: > 294 µM
[3]
  hemolysis at 1 h, 100 ug/ml: < 1%
Plasmodium falciparum [4]
  IC50: 68 µM
[7]
  solubility thermodynamic at 72 h: 70000 µM (≈ 11900 µg/mL)
Plasmodium falciparum [32]
  IC50: > 10 µM and 68 µM
